Activity calls are given as the source filed them. The calls are words filed in the database; no cut-off is given here.

Data set [1] has as its system Woodchuck hepatitis virus. Kind of data set: Antiviral activity against Woodchuck hepatitis virus infected in woodchuck assessed as frequency of hepatocytes expressing viral antigen at 15 mg/kg, po qd measured on 12th week on 48 weeks study. It counts as functional, Hepatocyte. A digest of the protocol: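 Chronic WHV-carrier woodchucks, 5 per group, given 15 mg/kg/day orally once daily for 48 weeks in liquid diet; placebo is diet alone. Liver biopsies at pretreatment, weeks 12, 36, 48 and 12 weeks after withdrawal. Cytoplasmic WHsAg staining scored 0–4: 1 ≤1%, 2 ≤2%, 3 ≤5%, 4 ≥10% of hepatocytes.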

Data set [2] has as its system Woodchuck hepatitis virus. Put plainly: Antiviral activity against Woodchuck hepatitis virus infected in woodchuck assessed as absent of lesion in portal hepatitis at 15 mg/kg, po qd for 48 weeks. It counts as functional, organism-based. On the set-up: dose 15 mg/kg. The procedure, abridged:
(§1)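 Adult chronic WHV-carrier woodchucks (neonatally inoculated), 5 per group, given drug once daily by dose syringe in semisynthetic liquid diet, for 48 weeks; placebo got diet alone. Ultrasound-guided needle liver biopsies under ketamine/xylazine anesthesia at pretreatment, weeks 12, 36, 48 and 12 weeks post-withdrawal. Biopsies were formalin-fixed, paraffin-embedded and H&E stained. Portal and lobular hepatitis were graded 0 (absent) to 4 (most severe).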

The subject of data set [3] is Woodchuck hepatitis virus. Put plainly: Antiviral activity against Woodchuck hepatitis virus infected in woodchuck assessed as reduction of viral antigen positive hepatocytes at 15 mg/kg, po qd measured on 12th week on 48 weeks study (reference value: 55 +/- 32 %). It counts as functional, Hepatocyte. More on the design: scale not given: the % may be the effect or the level left. The procedure, abridged: (§2)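 Chronic WHV-carrier woodchucks, 5 per group, 15 mg/kg/day oral once daily for 48 weeks in liquid diet. Liver biopsies were taken at pretreatment, weeks 12, 36, 48 and week 60. Percentage of hepatocytes positive for WHcAg was given as group mean ± SD and compared with pretreatment and placebo.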

In data set [4] the test system is Marmota monax. Put plainly: Toxicity in Woodchuck hepatitis virus infected woodchuck assessed as effect on hematological parameters at 15 mg/kg, po qd for 48 weeks measured up to 60 weeks. It counts as organism-based. More on the design: dose 15 mg/kg, route oral. To be noted: in vivo. A digest of the protocol: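 Chronic WHV-carrier woodchucks, 5 per group, were dosed orally once daily in liquid diet for 48 weeks, with a placebo diet-only group. Body weights were monitored. Complete blood counts were taken 2 weeks pretreatment, at weeks 12, 36 and 48 of treatment, and 12 weeks after withdrawal. Values were compared with placebo controls.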

The test system of data set [5] is Woodchuck hepatitis virus. Put plainly: Antiviral activity against Woodchuck hepatitis virus infected in woodchuck assessed as reduction of viral DNA replicative intermediate level per ug of total cell DNA at 15 mg/kg, po qd measured on 36th week on 48 weeks study (reference value: 1132 +/- 738 pg). It counts as functional. A digest of the protocol:
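Chronic WHV-carrier woodchucks, 5 per group, 15 mg/kg/day oral once daily for 48 weeks in liquid diet. Needle liver biopsies were snap-frozen in liquid nitrogen and stored at −70°C. Hepatic WHV DNA replicative intermediates were quantified by Southern blot (pg/μg total cell DNA) and WHV RNA by Northern blot; group means ± SD were compared with pretreatment and placebo.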

In data set [6] the test system is Marmota monax. Put plainly: Toxicity in Woodchuck hepatitis virus infected woodchuck assessed as increase of liver alanine aminotransferase activity at 15 mg/kg, po qd for 48 weeks. To be noted: in vivo, 8064 h. It counts as organism-based. More on the design: dose 15 mg/kg, route oral. A digest of the protocol:
(§3)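 Woodchucks chronically infected with WHV, 5 per group, received oral drug once daily in liquid diet for 48 weeks; placebo got diet only. Serum chemistry (GGT, ALP, ALT, AST, SDH, among others) was run 2 weeks pretreatment, at week 0, every other week to week 12, then monthly to week 48. Sampling continued at 2, 4, 6, 8 and 12 weeks post-treatment.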

Data set [7] deals with Woodchuck hepatitis virus. Kind of data set: Antiviral activity against Woodchuck hepatitis virus infected in woodchuck assessed as absent of lesion in portal hepatitis at 15 mg/kg, po qd for 48 weeks measured on 60th week. On the set-up: dose 15 mg/kg. It counts as functional, organism-based. The procedure, abridged: (§4)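 Chronic WHV-carrier adult woodchucks (inoculated at 3 days of age), 5 per group, dosed orally once daily for 48 weeks by dose syringe, drug in saline suspended in semisynthetic liquid diet; placebo is diet alone. Ultrasound-guided needle liver biopsies under ketamine/xylazine, formalin-fixed, H&E stained; portal and lobular hepatitis graded 0 (absent) to 4 (most severe).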

Data set [8] relates to Marmota monax. Kind of data set: Toxicity in Woodchuck hepatitis virus infected woodchuck assessed as increase of serum gamma-glutamyltransferase activity at 15 mg/kg, po qd for 48 weeks. It counts as organism-based. On the set-up: dose 15 mg/kg, route oral. To be noted: in vivo, 8064 h. The procedure, abridged: as §3
Data set [9] concerns Woodchuck hepatitis virus. Kind of data set: Antiviral activity against Woodchuck hepatitis virus infected in woodchuck assessed as reduction of viral antigen level in serum at 15 mg/kg, po qd measured on 12th week on 48 weeks study (reference value: 4.3 +/- 1.5 log10 ng/ml). It counts as functional.
In data set [10] the test system is Marmota monax. Put plainly: Toxicity in Woodchuck hepatitis virus infected woodchuck assessed as increase of liver alkaline phosphatase activity at 15 mg/kg, po qd for 48 weeks. The format is organism-based. More on the design: dose 15 mg/kg, route oral. To be noted: in vivo, 8064 h. A digest of the protocol: as §3
The subject of data set [11] is Woodchuck hepatitis virus. Put plainly: Antiviral activity against Woodchuck hepatitis virus infected in woodchuck assessed as absent of lobular in portal hepatitis at 15 mg/kg, po qd for 48 weeks. It counts as functional, organism-based. More on the design: dose 15 mg/kg. A digest of the protocol: as §1
In data set [12] the test system is Woodchuck hepatitis virus. Kind of data set: Antiviral activity against Woodchuck hepatitis virus infected in woodchuck assessed as reduction of viral antigen positive hepatocytes at 15 mg/kg, po qd for 48 weeks study (reference value: 35 +/- 27 %). The format is functional, Hepatocyte. On the set-up: scale not given: the % may be the effect or the level left. The procedure, abridged:
as §2

Data set [13] has as its system Woodchuck hepatitis virus. Put plainly: Antiviral activity against Woodchuck hepatitis virus infected in woodchuck assessed as absent of lesion in portal hepatitis at 15 mg/kg, po qd measured on 12th week on 48 weeks study. It counts as functional, organism-based. More on the design: dose 15 mg/kg. A digest of the protocol: as §1
Data set [14] relates to Woodchuck hepatitis virus. Kind of data set: Antiviral activity against Woodchuck hepatitis virus infected in woodchuck assessed as absent of lesion in lobular hepatitis at 15 mg/kg, po qd for 48 weeks measured on 60th week. It counts as functional, organism-based. On the set-up: dose 15 mg/kg. A digest of the protocol: as §1
In data set [15] the test system is Woodchuck hepatitis virus. Put plainly: Antiviral activity against Woodchuck hepatitis virus infected in woodchuck assessed as reduction of viral antigen positive hepatocytes at 15 mg/kg, po qd for 48 weeks measured on 60th week (reference value: 26 %). More on the design: scale not given: the % may be the effect or the level left. The format is functional, Hepatocyte. The procedure, abridged:
as §2

In data set [16] the test system is Woodchuck hepatitis virus. Kind of data set: Antiviral activity against Woodchuck hepatitis virus infected in woodchuck assessed as absent of lesion in portal hepatitis at 15 mg/kg, po qd measured on 36th week on 48 weeks study. It counts as functional, organism-based. On the set-up: dose 15 mg/kg. The procedure, abridged: as §4

Consider `CC(C)(C)C(=O)OCOP(=O)(COCCn1cnc2c(N)ncnc21)OCOC(=O)C(C)(C)C` [ADEFOVIR DIPIVOXIL], for which the Activity in data set [1] is given as 1%; in data set [3], 21%; in data set [4], “Non-toxic”; in [5], 324 pg; in data set [6], “Toxic”; in data set [8], “Toxic”. The Activity is on record as 4.3 log10ng/ml in data set [9], “Toxic” in [10], 13% in data set [12] and 48% in data set [15]. For the same molecule, the result in [2], in [7], in data set [11], in data set [13] and in data set [14] was Active.
Regarding `CC(C)OC(=O)OCOP(=O)(CO[C@H](C)Cn1cnc2c(N)ncnc21)OCOC(=O)OC(C)C.O=C(O)/C=C/C(=O)O` [TENOFOVIR DISOPROXIL FUMARATE], the Activity in data set [1] was 0%; in data set [3], 30%; in data set [4], “Non-toxic”; in data set [5] it was 443 pg; in data set [6] it was “Toxic”; in data set [8], “Toxic”. The Activity is on record as 3.4 log10ng/ml in data set [9], “Toxic” in data set [10], 26% in [12] and 39% in data set [15]. In addition, the result in data set [2], in data set [16], in [7] and in [13] was Active.

(Values after ChEMBL document CHEMBL1687712, “Antiviral effects of lamivudine, emtricitabine, adefovir dipivoxil, and tenofovir disoproxil fumarate administered orally alone and in combination to woodchucks with chronic woodchuck hepatitis virus infection” (Antimicrob Agents Chemother, 2008).)
